Experimental data: publication PMC2939154 (Nature, 2010)
Entries after “also recorded” stand apart in the source; their conditions may differ. Ends that are not written are not given here.

Experiments:
[1] = biological target: N-terminal RCC1 methyltransferase (NRMT) (not stated (human or mouse cDNA cloned)) (UniProt Q9BV86); experiment: ITC
NRMT [2] = biological target: T1, NRMT (Homo sapiens, UniProt Q9BV86); experiment: isothermal titration calorimetry; type: binding; conditions: ITC, 25OC, methyltransferase buffer pH 8.0
T1 sequence (Q9BV86 1-223): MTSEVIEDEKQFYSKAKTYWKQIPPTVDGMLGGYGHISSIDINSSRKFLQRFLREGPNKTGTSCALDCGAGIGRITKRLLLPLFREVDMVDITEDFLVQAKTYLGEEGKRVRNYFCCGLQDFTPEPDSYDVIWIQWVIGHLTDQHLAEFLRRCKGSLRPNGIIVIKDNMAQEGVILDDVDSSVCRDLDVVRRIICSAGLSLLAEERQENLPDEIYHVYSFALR
Summary of the method: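 Isothermal titration calorimetry of NRMT binding to peptide ligands: the wild-type RCC1 N-terminal peptide and a mutant peptide with Gln in place of Lys4. This tests whether Lys4 is needed for substrate binding. The readout is binding affinity.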

[3] = tested on: N-terminally methylated proteins; conditions: mouse spleen and cardiac lysates, anti-me3-SPK immunoprecipitation
NRMT [4] = biological target: T1, NRMT; experiment: in vitro methylation assay of protein substrates by NRMT, immunoblot; type: biochemical; conditions: 50mM Tris, 50mM K Acetate, pH 8.0, 100 µM SAM, 1 h at 30°C
[5] = tested on: RCC1 methylation in 293LT cells; experiment: NRMT lentiviral knockdown and rescue in 293LT cells, immunoblot; type: cell-based; conditions: murine NRMT, not targeted by human shRNA
SPK-RCC1 = type: biochemical, human; conditions: in vitro methylation of SPK-RCC1

| Molecule | N-terminal methylation identified by MS [3] | in vitro methylation (enzyme FLAG-NRMT or His6-NRMT; substrate protein) (NRMT [4]) | further results |
| --- | --- | --- | --- |
| wild-type 12-residue RCC1 N-terminal peptide | – | – | Kd [1]: 70 µM; dH [1]: -9.8 kcal/mol |
| H-SPKRIAKRRSPP | – | – | ΔH (exothermic binding) (NRMT [2]): -9.8 kcal/mol |
| myosin light chain 3: mouse protein identified in anti-me3-SPK immunoprecipitates | N-terminally methylated | – | – |
| RB: tumor suppressor protein RB; endogenous, or N-terminus fused to GFP (Fig. 3g) (protein, UniProt P06400 2-928, looked up) Retinoblastoma-associated …: PPKTPRKTAATAAAAAAEPPAPPPPPPPEEDPEQDSGPEDLPLVRLEFEETEEPDFTALCQKLKIPDHVRERAWLTWEKVSSVDGVLGGYIQKKKELWGICIFIAAVDLDEMSFTFTELQKNIEISVHKFFNLLKEIDTSTKVDNAMSRLLKKYDVLFALFSKLERTCELIYLTQPSSSISTEINSALVLKVSWITFLLAKGEVLQMEDDLVISFQLMLCVLDYFIKLSPPMLLKEPYKTAVIPINGSPRTPRRGQNRSARIAKQLENDTRIIEVLCKEHECNIDEVKNVYFKNFIPFMNSLGLVTSNGLPEVENLSKRYEEIYLKNKDLDARLFLDHDKTLQTDSIDSFETQRTPRKSNLDEEVNVIPPHTPVRTVMNTIQQLMMILNSASDQPSENLISYFNNCTVNPKESILKRVKDIGYIFKEKFAKAVGQGCVEIGSQRYKLGVRLYYRVMESMLKSEEERLSIQNFSKLLNDNIFHMSLLACALEVVMATYSRSTSQNLDSGTDLSFPWILNVLNLKAFDFYKVIESFIKAEGNLTREMIKHLERCEHRIMESLAWLSDSPLFDLIKQSKDREGPTDHLESACPLNLPLQNNHTAADMYLSPVRSPKKKGSTTRVNSTANAETQATSAFQTQKPLKSTSLSLFYKKVYRLAYLRLNTLCERLLSEHPELEHIIWTLFQHTLQNEYELMRDRHLDQIMMCSMYGICKVKNIDLKFKIIVTAYKDLPHAVQETFKRVLIKEEEYDSIIVFYNSVFMQRLKTNILQYASTRPPTLSPIPHIPRSPYKFPSSPLRIPGGNIYISPLKSPYKISEGLPTPTKMTPRSRILVSIGESFGTSEKFQKINQMVCNSDRVLKRSAEGSNPPKPLKKLRFDIEGSDEADGSKHLPGESKFQQKLAEMTSTRTRMQKQKMNDSMDTSNKEEK | – | can methylate in vitro; also recorded: able to methylate | – |
| kelch-like protein 31: mouse protein identified in anti-me3-SPK immunoprecipitates (protein, UniProt Q8BWA5 2-634, looked up) Kelch-like protein 31: APKKKTIKKNKAEINEMTIIVEDSPLSKLNALNGLLEGSNSLSCVSSELTDTSYGPNLLEGLSKMRQESFLCDLVIGTKTKSFDVHKSVMASCSEYFYNILKNDPSTKRVDLNDIAPLGLATVIAYAYTGKLTLSLYTIGSIISAAVYLQIHTLVKMCSDFLIREISVENCMYVVNIAETYSLKNAKATAQKFIRDNFIEFAESEQFMKLTFEQINELLVDDDLQLPSELVAFQIAMKWLEFDQKRVKHAADLLSNIRFGTISAQDLVNYVQTVPRMMQDADCHKLLVDAMNYHLLPYHQNTLQSRRTRIRGGCRVLITVGGRPGLTEKSLSRDILYRDPENGWSKLTEMPAKSFNQCVAVMDGFLYVAGGEDQNDARNQAKHAVSNFCRYDPRFNTWIHLGSMNQKRTHFSLSVFNGLLYAVGGRNSEGSLASLECYVPSTNQWQPKAPLEVARCCHASAVADGRVIVTGGYIGSAYSRSVCAYDPALDAWQELPQLSTPRGWHCAVALGDRLYVMGGSQLGPRGERVDVLTVESFSPAARQWSFVAPLPVGVSTAGVSALHGRAYLLGGWNEGDKKYKKCIQCFNPELNEWTEDDELPEATVGVSCCTLAMPNSVSRESRASSVSSVPVSI | N-terminally methylated | – | – |
| murine NRMT-FLAG: murine NRMT-FLAG, not targeted by the human shRNA (protein, UniProt Q8R2U4 1-223, looked up, FLAG tag) N-terminal Xaa-Pro-Lys …: MTSEVIEDEKQFYSKAKTYWKQIPPTVDGMLGGYGHISNIDLNSSRKFLQRFLREGPNKTGTSCALDCGAGIGRITKRLLLPLFRVVDMVDVTEDFLAKAKTYLGEEGKRVRNYFCCGLQDFSPEPGSYDVIWIQWVIGHLTDQHLAEFLRRCKRGLRPNGIIVIKDNMAQEGVILDDVDSSVCRDLEVVRRIIRTAGLSLLAEERQENLPDEIYHVYSFALR | – | – | RCC1 methylation levels, rescue in NRMT knockdown cells [5]: rescues RCC1 methylation levels; also recorded: RCC1 methylation was rescued |
| RCC1-His6: recombinant RCC1 with C-terminal His6 tag (protein, left off: His6, C-terminal, state not stated) MSPKRIAKRRSPPADAIPKSKKVKVSHRSHSTEPGLVLTLGQGDVGQLGLGENVMERKKPALVSIPEDVVQAEAGGMHTVCLSKSGQVYSFGCNDEGALGRDTSVEGSEMVPGKVELQEKVVQVSAGDSHTAALTDDGRVFLWGSFRDNNGVIGLLEPMKKSMVPVQVQLDVPVVKVASGNDHLVMLTADGDLYTLGCGEQGQLGRVPELFANRGGRQGLERLLVPKCVMLKSRGSRGHVRFQDAFCGAYFTFAISHEGHVYGFGLSNYHQLGTPGTESCFIPQNLTSFKNSTKSWVGFSGGQHHTVCMDSEGKAYSLGRAEYGRLGLGEGAEEKSIPTLISRLPAVSSVACGASVGYAVTKDGRVFAWGMGTNYQLGTGQDEDAWSPVEMMGKQLENRVVLSVSSGGQHTVLLVKDKEQS | – | di-and trimethylates | – |
| RCC1: regulator of chromosome condensation 1, Ran guanine nucleotide-exchange factor (protein, UniProt P18754 2-421, looked up) Regulator of chromosome …: SPKRIAKRRSPPADAIPKSKKVKVSHRSHSTEPGLVLTLGQGDVGQLGLGENVMERKKPALVSIPEDVVQAEAGGMHTVCLSKSGQVYSFGCNDEGALGRDTSVEGSEMVPGKVELQEKVVQVSAGDSHTAALTDDGRVFLWGSFRDNNGVIGLLEPMKKSMVPVQVQLDVPVVKVASGNDHLVMLTADGDLYTLGCGEQGQLGRVPELFANRGGRQGLERLLVPKCVMLKSRGSRGHVRFQDAFCGAYFTFAISHEGHVYGFGLSNYHQLGTPGTESCFIPQNLTSFKNSTKSWVGFSGGQHHTVCMDSEGKAYSLGRAEYGRLGLGEGAEEKSIPTLISRLPAVSSVACGASVGYAVTKDGRVFAWGMGTNYQLGTGQDEDAWSPVEMMGKQLENRVVLSVSSGGQHTVLLVKDKEQS | N-terminally methylated | – | – |
| PPK-RCC1-His6: RCC1 possessing a Pro2 residue, His6 tagged (protein, UniProt P18754 2-421, looked up, variant S2P, His6 tag) Regulator of chromosome …: PPKRIAKRRSPPADAIPKSKKVKVSHRSHSTEPGLVLTLGQGDVGQLGLGENVMERKKPALVSIPEDVVQAEAGGMHTVCLSKSGQVYSFGCNDEGALGRDTSVEGSEMVPGKVELQEKVVQVSAGDSHTAALTDDGRVFLWGSFRDNNGVIGLLEPMKKSMVPVQVQLDVPVVKVASGNDHLVMLTADGDLYTLGCGEQGQLGRVPELFANRGGRQGLERLLVPKCVMLKSRGSRGHVRFQDAFCGAYFTFAISHEGHVYGFGLSNYHQLGTPGTESCFIPQNLTSFKNSTKSWVGFSGGQHHTVCMDSEGKAYSLGRAEYGRLGLGEGAEEKSIPTLISRLPAVSSVACGASVGYAVTKDGRVFAWGMGTNYQLGTGQDEDAWSPVEMMGKQLENRVVLSVSSGGQHTVLLVKDKEQS | – | dimethylates | – |
| FLAG-NRMT: N-terminally FLAG-tagged NRMT (protein, UniProt Q9BV86 1-223, looked up, N-terminal FLAG tag) N-terminal Xaa-Pro-Lys …: MTSEVIEDEKQFYSKAKTYWKQIPPTVDGMLGGYGHISSIDINSSRKFLQRFLREGPNKTGTSCALDCGAGIGRITKRLLLPLFREVDMVDITEDFLVQAKTYLGEEGKRVRNYFCCGLQDFTPEPDSYDVIWIQWVIGHLTDQHLAEFLRRCKGSLRPNGIIVIKDNMAQEGVILDDVDSSVCRDLDVVRRIICSAGLSLLAEERQENLPDEIYHVYSFALR | – | methylates RCC1-His6 | – |
| NRMT(Lys169): NRMT mutant at Asn169 (protein) TSEVIEDEKQFYSKAKTYWKQIPPTVDGMLGGYGHISSIDINSSRKFLQRFLREGPNKTGTSCALDCGAGIGRITKRLLLPLFREVDMVDITEDFLVQAKTYLGEEGKRVRNYFCCGLQDFTPEPDSYDVIWIQWVIGHLTDQHLAEFLRRCKGSLRPNGIIVIKDKMAQEGVILDDVDSSVCRDLDVVRRIICSAGLSLLAEERQENLPDEIYHVYSFALR | – | – | methylation activity of NRMT mutant (SPK-RCC1): no activity |
| myosin light chain 2: mouse protein identified in anti-me3-SPK immunoprecipitates (protein, UniProt P51667 2-166, looked up) Myosin regulatory light chain …: APKKAKKRIEGGSSNVFSMFEQTQIQEFKEAFTIMDQNRDGFIDKNDLRDTFAALGRVNVKNEEIDEMIKEAPGPINFTVFLTMFGEKLKGADPEETILNAFKVFDPEGKGSLKADYVREMLTTQAERFSKEEIDQMFAAFPPDVTGNLDYKNLVHIITHGEEKD | N-terminally methylated | – | – |
